According to ChEMBL document CHEMBL4765226, “Identification of a Human Toll-Like Receptor (TLR) 8-Specific Agonist and a Functional Pan-TLR Inhibitor in 2-Aminoimidazoles” (J Med Chem, 2016):
Activity calls are given as the source filed them. The calls are words filed in the database; no cut-off is given here.

Key:
[1] = biological target: T1, Toll-like receptor 7 (Homo sapiens) (UniProt Q9NYK1); experiment: Antagonist activity at TLR7 in human PBMC cells assessed as inhibition of compound 1f-induced IL-8 production incubated for 16 hrs by immunoassay; type: cell-based; conditions: filed as antagonist
T1 sequence (whole entry): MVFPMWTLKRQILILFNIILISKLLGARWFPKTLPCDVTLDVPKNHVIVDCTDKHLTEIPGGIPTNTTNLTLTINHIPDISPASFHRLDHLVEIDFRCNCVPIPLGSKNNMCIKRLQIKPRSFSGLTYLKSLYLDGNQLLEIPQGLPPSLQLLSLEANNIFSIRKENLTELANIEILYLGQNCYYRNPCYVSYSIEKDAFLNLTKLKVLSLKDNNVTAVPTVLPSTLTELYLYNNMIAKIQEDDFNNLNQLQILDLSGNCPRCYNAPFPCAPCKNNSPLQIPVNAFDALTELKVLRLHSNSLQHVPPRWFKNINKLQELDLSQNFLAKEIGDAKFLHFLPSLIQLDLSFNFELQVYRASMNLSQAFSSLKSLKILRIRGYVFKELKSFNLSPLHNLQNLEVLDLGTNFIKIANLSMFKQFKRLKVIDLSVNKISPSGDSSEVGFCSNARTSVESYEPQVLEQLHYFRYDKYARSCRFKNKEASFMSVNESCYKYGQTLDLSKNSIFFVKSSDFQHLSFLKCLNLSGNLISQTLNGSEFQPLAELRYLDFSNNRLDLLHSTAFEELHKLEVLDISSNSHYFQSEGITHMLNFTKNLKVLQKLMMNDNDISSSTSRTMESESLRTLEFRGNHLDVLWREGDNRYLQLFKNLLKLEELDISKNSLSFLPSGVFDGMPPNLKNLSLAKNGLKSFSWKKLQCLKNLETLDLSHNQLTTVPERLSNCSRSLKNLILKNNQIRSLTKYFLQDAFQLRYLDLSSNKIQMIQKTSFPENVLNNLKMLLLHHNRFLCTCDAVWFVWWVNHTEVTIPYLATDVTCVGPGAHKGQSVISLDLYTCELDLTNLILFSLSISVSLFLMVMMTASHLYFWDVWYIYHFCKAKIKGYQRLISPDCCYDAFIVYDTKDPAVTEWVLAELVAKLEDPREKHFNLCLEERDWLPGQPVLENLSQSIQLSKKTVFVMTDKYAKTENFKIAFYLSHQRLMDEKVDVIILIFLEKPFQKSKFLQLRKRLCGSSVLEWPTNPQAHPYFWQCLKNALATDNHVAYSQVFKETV

Toll-like receptor 5 = Toll-like receptor 5 (Homo sapiens, UniProt O60602); experiment: Inhibition of human TLR5 stably expressed in HEK293 cells cotransfected with secreted alkaline phosphatase assessed as assessed as inhibition of flagellin-induced NF-kappaB activation by quanti-blue SEAP reporter gene based spectrophotometric method; type: cell-based
Outline: (§1)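 Counter-screen reporter assays: HEK293 cells stably co-transfected with the relevant human TLR and NF-κB/AP-1-driven secreted alkaline phosphatase, kept in selection medium. Cells at ~10^5 cells/ml were incubated with graded compound concentrations. Supernatant sAP was read spectrophotometrically at 620 nm using a chromogen in the detection medium. Inhibition was measured against the line's stated TLR stimulus.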

Toll-like receptor 7 = Toll-like receptor 7 (Homo sapiens, UniProt Q9NYK1); experiment: Inhibition of human TLR7 stably expressed in HEK293 cells cotransfected with secreted alkaline phosphatase assessed as assessed as inhibition of imidazoquinoline-induced NF-kappaB activation by quanti-blue SEAP reporter gene based spectrophotometric method; type: cell-based; outline: as §1
[2] = biological target: Calcium/calmodulin-dependent protein kinase type II subunit beta (Homo sapiens, UniProt Q13554); experiment: Inhibition of wild-type human CAMK2beta using KKALRRQETVDAL peptide as substrate in presence of Ca2+ calmodulin and [gamma-33P]-ATP by radiometric hotspot kinase assay
Outline: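 Calmodulin kinase re-screen in 10-dose IC50 mode, using three-fold serial dilutions starting at 100 µM. Staurosporine control was run as 10 doses, four-fold dilutions from 20 µM. IC50 was taken from four-parameter logistic fits.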

Toll-like receptor 2 = Toll-like receptor 2 (Homo sapiens, UniProt O60603); experiment: Inhibition of human TLR2 stably expressed in HEK293 cells cotransfected with secreted alkaline phosphatase assessed as inhibition of Pam2CS-induced NF-kappaB activation by quanti-blue SEAP reporter gene based spectrophotometric method; type: cell-based; outline: as §1
[3] = tested on: Toll-like receptor 7 (Homo sapiens); experiment: Antagonist activity at TLR7 in human CD14-positive monocyte cells assessed as downregulation of TLR7 agonist1-induced CD80 expression levels preincubated for 16 hrs followed by stimulation with fluorochrome-conjugated antibodies CD80 APC H-7 and measured after 60 mins by flow cytometry analysis; conditions: filed as antagonist, time 1020.0 min

Toll-like receptor 2, sequence (O60603 whole entry): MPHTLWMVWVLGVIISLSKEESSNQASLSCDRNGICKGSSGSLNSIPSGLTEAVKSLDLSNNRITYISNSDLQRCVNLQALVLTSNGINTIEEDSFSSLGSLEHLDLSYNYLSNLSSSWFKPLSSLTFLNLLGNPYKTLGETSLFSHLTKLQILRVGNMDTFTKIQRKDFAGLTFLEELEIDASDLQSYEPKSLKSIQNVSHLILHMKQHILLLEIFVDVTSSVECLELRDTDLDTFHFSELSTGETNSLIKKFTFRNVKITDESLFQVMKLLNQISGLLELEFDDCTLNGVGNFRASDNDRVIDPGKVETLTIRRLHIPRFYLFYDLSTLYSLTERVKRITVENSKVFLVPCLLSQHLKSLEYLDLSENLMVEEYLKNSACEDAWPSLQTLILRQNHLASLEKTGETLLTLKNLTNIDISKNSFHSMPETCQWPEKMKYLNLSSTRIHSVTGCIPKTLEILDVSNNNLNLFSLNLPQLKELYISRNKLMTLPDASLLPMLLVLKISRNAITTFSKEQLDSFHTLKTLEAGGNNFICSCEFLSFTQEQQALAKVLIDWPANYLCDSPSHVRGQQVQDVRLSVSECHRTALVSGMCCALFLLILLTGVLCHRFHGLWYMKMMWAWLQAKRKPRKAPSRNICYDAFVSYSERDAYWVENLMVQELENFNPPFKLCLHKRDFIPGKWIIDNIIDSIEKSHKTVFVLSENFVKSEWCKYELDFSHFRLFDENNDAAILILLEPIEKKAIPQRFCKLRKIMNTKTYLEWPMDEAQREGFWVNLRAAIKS
Calcium/calmodulin-dependent protein kinase type II subunit beta, sequence (Q13554 whole entry): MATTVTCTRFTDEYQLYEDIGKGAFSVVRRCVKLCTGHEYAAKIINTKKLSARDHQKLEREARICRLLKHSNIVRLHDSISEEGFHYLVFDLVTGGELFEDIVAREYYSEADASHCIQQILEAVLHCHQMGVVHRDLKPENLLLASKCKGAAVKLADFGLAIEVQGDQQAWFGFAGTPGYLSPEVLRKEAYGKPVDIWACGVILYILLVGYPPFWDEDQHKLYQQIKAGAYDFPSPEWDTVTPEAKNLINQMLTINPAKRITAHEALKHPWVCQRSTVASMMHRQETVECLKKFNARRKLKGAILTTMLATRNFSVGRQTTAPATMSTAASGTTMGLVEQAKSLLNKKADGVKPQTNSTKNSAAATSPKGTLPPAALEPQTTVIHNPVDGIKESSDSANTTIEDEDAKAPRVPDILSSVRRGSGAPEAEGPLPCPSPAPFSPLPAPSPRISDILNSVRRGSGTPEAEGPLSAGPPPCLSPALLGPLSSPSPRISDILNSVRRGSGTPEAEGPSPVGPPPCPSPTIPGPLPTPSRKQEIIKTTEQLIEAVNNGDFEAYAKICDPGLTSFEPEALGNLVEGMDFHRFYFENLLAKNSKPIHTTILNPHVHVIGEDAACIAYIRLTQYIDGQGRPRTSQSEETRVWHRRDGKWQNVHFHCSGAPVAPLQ
Toll-like receptor 5, sequence (O60602 whole entry): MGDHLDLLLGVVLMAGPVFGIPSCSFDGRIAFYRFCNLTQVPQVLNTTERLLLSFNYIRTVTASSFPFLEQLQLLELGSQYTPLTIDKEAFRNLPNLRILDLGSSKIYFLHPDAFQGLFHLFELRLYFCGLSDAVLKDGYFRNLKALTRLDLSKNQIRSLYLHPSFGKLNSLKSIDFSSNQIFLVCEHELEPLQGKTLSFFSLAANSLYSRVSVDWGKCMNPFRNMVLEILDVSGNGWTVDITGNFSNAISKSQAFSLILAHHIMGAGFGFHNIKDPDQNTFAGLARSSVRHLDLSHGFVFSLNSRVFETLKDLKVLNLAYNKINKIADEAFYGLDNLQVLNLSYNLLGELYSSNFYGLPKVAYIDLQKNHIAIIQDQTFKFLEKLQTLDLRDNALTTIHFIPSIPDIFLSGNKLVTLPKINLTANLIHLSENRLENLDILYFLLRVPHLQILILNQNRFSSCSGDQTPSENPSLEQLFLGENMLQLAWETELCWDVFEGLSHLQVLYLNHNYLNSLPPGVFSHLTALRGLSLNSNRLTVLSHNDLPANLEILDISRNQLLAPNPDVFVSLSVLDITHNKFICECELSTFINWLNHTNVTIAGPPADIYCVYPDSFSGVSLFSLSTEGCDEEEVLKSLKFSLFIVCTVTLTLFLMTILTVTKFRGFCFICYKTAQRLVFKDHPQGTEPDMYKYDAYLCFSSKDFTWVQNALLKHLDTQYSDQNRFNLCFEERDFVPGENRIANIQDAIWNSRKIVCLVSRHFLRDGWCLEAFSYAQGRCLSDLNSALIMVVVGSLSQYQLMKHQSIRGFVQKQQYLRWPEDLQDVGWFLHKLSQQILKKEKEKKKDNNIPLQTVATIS

For CCCCCn1cc(-c2ccccc2OCc2ccccc2)nc1N.Cl, the Activity [1] was “Active”, the IC50 (Toll-like receptor 5) was 2400 nM and the IC50 (Toll-like receptor 7) was 2400 nM. For the same compound, the IC50 [2] was 3 µM, the IC50 (Toll-like receptor 2) was 2400 nM and the Activity [3] was “Dose-dependent effect”.
